According to ChEMBL document CHEMBL1795212, “Synthesis and in vitro antimalarial activity of tetraoxane-amine/amide conjugates” (Eur J Med Chem, 2011):

How the values were obtained:
Plasmodium falciparum [1] = experiment: Antimalarial activity against Plasmodium falciparum W2 assessed as plasmodial LDH activity after 72 hrs; type: functional, organism-based; settings: Plasmodium falciparum, W2, 72 h; read-out: IC50
In short: (§1)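 P. falciparum D6 (chloroquine-sensitive) and W2 (chloroquine-resistant) clones screened in vitro alongside Vero cytotoxicity, up to a highest concentration of 12.5; IC50 determined.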

Vero [2] = experiment: Cytotoxicity against african green monkey Vero cells at 12.5 uM; type: cell-based; settings: chlorocebus sabaeus
In short: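 Mammalian kidney Vero cells screened in vitro for cytotoxicity, in parallel with the antimalarial screen, up to a highest concentration of 12.5.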

[3] = Selectivity index, IC50 for african green monkey Vero cells to IC50 for Plasmodium falciparum D6; type: functional
In short: (§2)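 Selectivity index is the cytotoxicity IC50 in Vero cells divided by the antimalarial IC50 against the stated P. falciparum clone (D6 or W2).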

[4] = Selectivity index, IC50 for african green monkey Vero cells to IC50 for Plasmodium falciparum W2; type: functional; in short: as §2
Plasmodium falciparum [5] = experiment: Antimalarial activity against Plasmodium falciparum D6 assessed as plasmodial LDH activity after 72 hrs; type: functional, organism-based; settings: Plasmodium falciparum, D6, 72 h; read-out: IC50; in short: as §1
[6] = Cytotoxicity against pig LLC-PK11 cells up to 25 uM; type: cell-based, Sus scrofa
In short: (§3)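 Cytotoxicity panel: four cancer lines (SK-MEL, KB, BT-549, SK-OV-3) and two non-cancer lines (Vero, LLC-PK11), tested up to a concentration of 25.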

KB = experiment: Cytotoxicity against human KB cells up to 25 uM; type: cell-based; in short: as §3
SK-MEL = experiment: Cytotoxicity against human SK-MEL cells up to 25 uM; type: cell-based; in short: as §3
Vero [7] = experiment: Cytotoxicity against african green monkey Vero cells up to 25 uM; type: cell-based; settings: chlorocebus sabaeus; in short: as §3
SK-OV-3 = experiment: Cytotoxicity against human SKOV3 cells up to 25 uM; type: cell-based; in short: as §3
BT-549 = experiment: Cytotoxicity against human BT549 cells up to 25 uM; type: cell-based; in short: as §3

Compound	IC50 (Plasmodium falciparum [1]) [µM]	Activity (Vero [2])	Ratio IC50 [3]	Ratio IC50 [4]	IC50 (Plasmodium falciparum [5]) [µM]	Activity [6]	Activity (KB)	Activity (SK-MEL)	Activity (Vero [7])	Activity (SK-OV-3)	Activity (BT-549)
Cc1ccc(C2OOC(c3ccc(CNc4ccc(O)cc4)cc3)OO2)cc1 (configuration not stated)	7.11	Non-toxic	>1.8	>1.8	6.32						
Cc1ccc(C2OOC(c3ccc(/C=N\c4cccnc4)cc3)OO2)cc1 (configuration not stated)	0.8	Non-toxic	>17.6	>16.4	0.75	Non-toxic	Non-toxic	Non-toxic	Non-toxic	Non-toxic	Non-toxic
Cc1ccc(C2OOC(c3ccc(CNc4cccnc4)cc3)OO2)cc1 (configuration not stated)	0.57	Non-toxic	>34	>22.7	0.38	Non-toxic	Non-toxic	Non-toxic	Non-toxic	Non-toxic	Non-toxic
Cc1ccc(C2OOC(c3ccc(CNc4ccc(Br)cc4)cc3)OO2)cc1 (configuration not stated)	4.97	Non-toxic	>1.4	>2.2	7.69						
COc1ccc(NCc2ccc(C3OOC(c4ccc(C)cc4)OO3)cc2)cc1 (configuration not stated)	10.2	Non-toxic	>1.5	>1.2	8.13						
COc1cc(NCc2ccc(C3OOC(c4ccc(C)cc4)OO3)cc2)cc(OC)c1 (configuration not stated)	9.2	Non-toxic	>1.8	>1.2	6.37						
Cc1ccc(C2OOC(c3ccc(CNc4cccc(O)c4)cc3)OO2)cc1 (configuration not stated)	3.95	Non-toxic	>3.7	>3.2	3.42						
Cc1ccc(C2OOC(c3ccc(CNc4ccc(N)cc4)cc3)OO2)cc1 (configuration not stated)	7.39	Non-toxic	>2.4	>1.7	5.28						
Cc1ccc(C2OOC(c3ccc(C(=O)O)cc3)OO2)cc1 (configuration not stated)	9.26	Non-toxic	>1.5	>1.7	10.6						
CCc1ccc(C2OOC(c3ccc(C(=O)NCCO)cc3)OO2)cc1 (configuration not stated)	7.51	Non-toxic	>2	>1.8	6.67						
CCc1ccc(C2OOC(c3ccc(C(=O)NCCCO)cc3)OO2)cc1 (configuration not stated)	4.82	Non-toxic	>2.6	>2.6	4.82						
CCc1ccc(C2OOC(c3ccc(C(=O)NCCCCCCO)cc3)OO2)cc1 (configuration not stated)	4.81	Non-toxic	>3.4	>2.4	3.36						
CCCNC(=O)c1ccc(C2OOC(c3ccc(C)cc3)OO2)cc1 (configuration not stated)	13.9	Non-toxic	>3.4	>1	8.73						
CCCCNC(=O)c1ccc(C2OOC(c3ccc(CC)cc3)OO2)cc1 (configuration not stated)	6.99	Non-toxic	>1.9	>1.8	6.73						
Cc1ccc(C2OOC(c3ccc(C(=O)NCCNc4ccnc5cc(Cl)ccc45)cc3)OO2)cc1 (configuration not stated)	1.5	Non-toxic	>8.5	>6.3	1.1						
Cc1ccc(C2OOC(c3ccc(C(=O)NCCCNc4ccnc5cc(Cl)ccc45)cc3)OO2)cc1 (configuration not stated)	2.11	Non-toxic	>7.7	>4.3	1.19						
CCc1ccc(C2OOC(c3ccc(C(=O)NCCCNc4ccnc5cc(Cl)ccc45)cc3)OO2)cc1 (configuration not stated)	2.43	Non-toxic	>8.2	>3.7	1.08						
Cc1ccc(C2OOC(c3ccc(C(=O)NCCc4ccccc4)cc3)OO2)cc1 (configuration not stated)	2.09	Non-toxic	>4.3	>5.6	2.71						
Cc1ccc(C2OOC(c3ccc(C(=O)N4CCN(c5ccccc5)CC4)cc3)OO2)cc1 (configuration not stated)	7.16	Non-toxic	>2.6	>1.5	4.03						
Cc1ccc(C2OOC(c3ccc(C(=O)NC4CCCCC4)cc3)OO2)cc1 (configuration not stated)	2.86	Non-toxic	>2.8	>4.3	4.43						
Cc1ccc(C2OOC(c3ccc(C(=O)NCCCCCCCN)cc3)OO2)cc1 (configuration not stated)	4.66	Non-toxic	>2.2	>2.4	5.13						
C[C@@H]1CC[C@H]2[C@@H](C)C(=O)O[C@@H]3O[C@@]4(C)CC[C@@H]1[C@]32OO4 [ARTEMISININ]	0.025	Non-toxic	>500	>670	0.03						
